Measurements published in ChEMBL document CHEMBL6071141, “In vitro and in vivo evaluation of Bombesin-MMAE conjugates for targeted tumour therapy” (Eur J Med Chem, 2024).
Numbered stars: 1 amine (or outer) side, 2 acyl side, 3 side chain; on linkers, the order of the positions; unused ones are H or OH. Bridge positions count the residues as written; N and C are the ends. Square brackets hold non-standard residues; d marks the D form. Peptide text beside a SMILES is read from it. I, II: the chains in the order shown. * marks the point of attachment. Hexanoyl(6-succinimido-3yl) = O=C1CC([*:1])C(=O)N1CCCCCC(=O)[*:2]; Trp(3a,7a-dihydro) = N[C@@H](CC1=CNC2C=CC=CC12)C(=O)O; Dolaproine = CO[C@@H]([C@@H]1CCCN1)[C@@H](C)C(=O)O; Dil = CC[C@H](C)[C@H](NC)[C@@H](CC(=O)O)OC; Sta = CC(C)C[C@H](N)[C@@H](O)CC(=O)O; PABC = O=C(OCc1ccc(N[*:1])cc1)[*:2]; X3 = C[C@@H](N*)[C@@H](O)c1ccccc1; Cit = NC(=O)NCCC[C@H](N)C(=O)O; PEG4 = NCCOCCOCCOCCOCCC(=O)O; NMeV = CN[C@H](C(=O)O)C(C)C; Nle = CCCC[C@H](N)C(=O)O; βAla = NCCC(=O)O

How the values were obtained:
[1] = molecular target: T1, Bombesin receptor subtype-3 (Homo sapiens, UniProt P32247); assay: Displacement of 125 I- [Tyr4] from bombesin receptor 3 (unknown origin) assessed as inhibition by radioligand competitive binding assay
T1 sequence (P32247 whole entry): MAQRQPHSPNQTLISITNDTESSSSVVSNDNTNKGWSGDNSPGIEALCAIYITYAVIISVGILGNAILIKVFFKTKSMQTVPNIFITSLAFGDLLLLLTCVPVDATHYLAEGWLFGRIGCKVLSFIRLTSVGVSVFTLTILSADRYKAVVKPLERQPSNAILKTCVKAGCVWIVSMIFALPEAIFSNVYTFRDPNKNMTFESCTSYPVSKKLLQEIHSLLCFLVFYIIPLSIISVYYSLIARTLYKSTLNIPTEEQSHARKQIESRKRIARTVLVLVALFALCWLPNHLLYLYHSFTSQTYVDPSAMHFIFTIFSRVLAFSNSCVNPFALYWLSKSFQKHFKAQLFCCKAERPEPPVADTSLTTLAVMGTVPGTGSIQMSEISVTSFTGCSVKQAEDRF

[2] = molecular target: T2, Gastrin-releasing peptide receptor (Homo sapiens, UniProt P30550); assay: Displacement of 125 I- [Tyr4] from bombesin receptor 2 (unknown origin) assessed as inhibition by radioligand competitive binding assay
[3] = Displacement of 125 I- [Tyr4] from bombesin receptor 1 (unknown origin) assessed as inhibition by radioligand competitive binding assay; design: species or system Homo sapiens
[4] = Cytotoxicity against human cells MDA-MB-231 assessed as inhibition of cell growth incubated for 72 hrs by CellTiter 96 aqueous assay; assay type: toxicity, cell-based; conditions: MDA-MB-231 cells
How it was run: (§1)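 PC-3 or MDA-MB-231 cells were treated the day after seeding with serial dilutions, from 2000 nM for conjugates and 100 nM for MMAE, for 72 h. Then the assay was stopped, or run 72 h more after a medium change (single) or re-treatment (double). Controls got 0.05 % DMSO. Read-out was MTS absorbance at 490 nm after 90 min. IC50 by non-linear regression; ≥2 experiments, triplicates.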

[5] = Cytotoxicity against human PC-3 cells assessed as inhibition of cell growth incubated for 72 hrs and followed by treated with compound continued incubation for further 72 hrs (double treatment) after retreatment of compound by CellTiter 96 aqueous assay; assay type: toxicity, cell-based; how it was run: as §1
[6] = Cytotoxicity against human MDA-MB-231 cells assessed as inhibition of cell growth incubated for 72 hrs and followed by treated with compound continued incubation for further 72 hrs (double treatment) after retreatment of compound by CellTiter 96 aqueous assay; assay type: toxicity, cell-based; how it was run: as §1
[7] = molecular target: T2, Gastrin-releasing peptide receptor; assay: Displacement of 125 I- [Tyr4] from bombesin receptor 2 in human PC-3 cells assessed as inhibition by radioligand displacement assay; assay type: cell-based
How it was run: (§2)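 Competition binding on membrane preparations from PC-3 or MDA-MB-231 cells against ¹²⁵I-[Tyr⁴]-bombesin, with conjugates at 10 μM–10 pM. IC50 was taken as the concentration giving 50 % inhibition of tracer binding.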

[8] = Cytotoxicity against human PC-3 cells assessed as inhibition of cell growth incubated with compound for 72 hrs followed by further incubated for 72 hrs (single treatment) by CellTiter 96 aqueous assay; assay type: toxicity, cell-based; how it was run: as §1
[9] = Cytotoxicity against human PC-3 cells assessed as inhibition of cell growth incubated for 72 hrs by CellTiter 96 aqueous assay; assay type: toxicity, cell-based; how it was run: as §1
[10] = molecular target: T2, Gastrin-releasing peptide receptor; assay: Displacement of 125 I- [Tyr4] from bombesin receptor 2 in human MDA-MB-231 cells assessed as inhibition by radioligand displacement assay; assay type: cell-based; how it was run: as §2
[11] = Cytotoxicity against human MDA-MB-231 cells assessed as inhibition of cell growth incubated with compound for 72 hrs followed by further incubated for 72 hrs (single treatment) by CellTiter 96 aqueous assay; assay type: toxicity, cell-based; how it was run: as §1

T2 sequence (P30550 whole entry): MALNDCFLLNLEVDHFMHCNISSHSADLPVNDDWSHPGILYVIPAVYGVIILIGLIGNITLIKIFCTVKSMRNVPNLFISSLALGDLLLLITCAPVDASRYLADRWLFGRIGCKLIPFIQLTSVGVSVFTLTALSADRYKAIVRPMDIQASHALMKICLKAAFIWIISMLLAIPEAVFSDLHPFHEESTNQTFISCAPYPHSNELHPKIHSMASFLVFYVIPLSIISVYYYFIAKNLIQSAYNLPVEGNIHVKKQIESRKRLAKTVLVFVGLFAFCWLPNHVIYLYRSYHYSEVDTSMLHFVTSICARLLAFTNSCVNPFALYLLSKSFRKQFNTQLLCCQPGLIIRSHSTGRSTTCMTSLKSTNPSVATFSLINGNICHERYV

Structure (SMILES) | IC50 [1] | IC50 [2] | IC50 [3] | IC50 at 72 h [4] | IC50 at 144 h [5] | IC50 at 144 h [6] | IC50 [7] | IC50 at 144 h [8] | IC50 at 72 h [9] | IC50 [10] | IC50 at 144 h [11]
CCCC[C@H](NC(=O)C[C@H](O)[C@H](CC(C)C)NC(=O)[C@H](Cc1c[nH]cn1)NC(=O)CCNC(=O)[C@@H](NC(=O)[C@H](C)NC(=O)[C@H](Cc1c[nH]c2ccccc12)NC(=O)[C@H](CCC(N)=O)NC(=O)[C@@H](Cc1ccccc1)NC(=O)[C@H](CS)NC(C)=O)C(C)C)C(N)=O | > 10 µM | 2.18 µM | > 10 µM | – | – | – | – | – | – | – | –
CCCC[C@H](NC(=O)[C@H](CC(C)C)NC(=O)[C@H](Cc1c[nH]cn1)NC(=O)CNC(=O)[C@@H](NC(=O)[C@H](C)NC(=O)[C@H](CC1=CNC2C=CC=CC12)NC(=O)[C@H](CCC(N)=O)NC(=O)[C@H](CC(N)=O)NC(=O)CCOCCOCCOCCOCCNC(=O)[C@H](CSC1CC(=O)N(CCCCCC(=O)N[C@@H](CCC(=O)O)C(=O)NCC(=O)N[C@@H](CCCNC(N)=O)C(=O)Nc2ccc(COC(=O)N(C)[C@H](C(=O)N[C@H](C(=O)N(C)[C@@H]([C@@H](C)CC)[C@@H](CC(=O)N3CCC[C@H]3[C@H](OC)[C@@H](C)C(=O)N[C@H](C)[C@@H](O)c3ccccc3)OC)C(C)C)C(C)C)cc2)C1=O)NC(C)=O)C(C)C)C(N)=O (stereo partly specified) (I: Ac-C[PEG4]NQ[Trp(3a,7a-dihydro)]AVGHL[Nle]-NH2 / II: EG[Cit][PABC][NMeV]V[Dil][Dolaproine]-X3; linker I:1-II:N via Hexanoyl(6-succinimido-3yl)) | – | – | – | 1260 nM | 200 nM | 217 nM | 83.2 nM | 248 nM | 830 nM | 79.3 nM | 270 nM
CC(=O)N[C@H](Cc1ccccc1)C(=O)N[C@@H](CCC(N)=O)C(=O)N[C@@H](Cc1c[nH]c2ccccc12)C(=O)N[C@@H](C)C(=O)N[C@H](C(=O)NCC(=O)N[C@@H](Cc1c[nH]cn1)C(=O)N[C@@H](CC(C)C)[C@@H](O)CC(=O)N[C@@H](CC(C)C)C(N)=O)C(C)C | 0.00111 µM | – | > 10 µM | – | – | – | – | – | – | – | –
CCCC[C@H](NC(=O)C[C@H](O)[C@H](CC(C)C)NC(=O)[C@H](Cc1c[nH]cn1)NC(=O)CCNC(=O)[C@@H](NC(=O)[C@H](C)NC(=O)[C@H](Cc1c[nH]c2ccccc12)NC(=O)[C@H](CCC(N)=O)NC(=O)[C@@H](Cc1ccccc1)NC(C)=O)C(C)C)C(N)=O (Ac-[dF]QWAV[βAla]H[Sta][Nle]-NH2) | > 10 µM | > 10 µM | > 10 µM | – | – | – | – | – | – | – | –
CCCC[C@H](NC(=O)C[C@H](O)[C@H](CC(C)C)NC(=O)[C@H](Cc1c[nH]cn1)NC(=O)CN(C)C(=O)[C@@H](NC(=O)[C@H](C)NC(=O)[C@H](Cc1c[nH]c2ccccc12)NC(=O)[C@H](CCC(N)=O)NC(=O)[C@@H](Cc1ccccc1)NC(C)=O)C(C)C)C(=O)N[C@@H](CS)C(N)=O | > 1 µM | > 10 µM | > 10 µM | – | – | – | – | – | – | – | –
CC(=O)N[C@H](Cc1ccccc1)C(=O)N[C@@H](CCC(N)=O)C(=O)N[C@@H](Cc1c[nH]c2ccccc12)C(=O)N[C@@H](C)C(=O)N[C@H](C(=O)NCC(=O)N[C@@H](Cc1c[nH]cn1)C(=O)N[C@@H](CC(C)C)[C@@H](O)CC(=O)N[C@@H](CC(C)C)C(=O)N[C@@H](CS)C(N)=O)C(C)C | 0.0101 µM | > 10 µM | > 10 µM | – | – | – | – | – | – | – | –
CC(=O)N[C@@H](CS)C(=O)N[C@H](Cc1ccccc1)C(=O)N[C@@H](CCC(N)=O)C(=O)N[C@@H](Cc1c[nH]c2ccccc12)C(=O)N[C@@H](C)C(=O)N[C@H](C(=O)NCCC(=O)N[C@@H](Cc1c[nH]cn1)C(=O)N[C@@H](CC(C)C)[C@@H](O)CC(=O)N[C@@H](CC(C)C)C(N)=O)C(C)C | 5.25 µM | 5.29 µM | > 10 µM | – | – | – | – | – | – | – | –
CCCC[C@H](NC(=O)[C@H](CC(C)C)NC(=O)[C@H](Cc1c[nH]cn1)NC(=O)CNC(=O)[C@@H](NC(=O)[C@H](C)NC(=O)[C@H](CC1=CNC2C=CC=CC12)NC(=O)[C@H](CCC(N)=O)NC(=O)[C@H](CC(N)=O)NC(=O)CCOCCOCCOCCOCCNC(=O)[C@H](CSC1CC(=O)N(CCCCCC(=O)N[C@@H](CCC(=O)O)C(=O)N[C@H](C(=O)N[C@@H](CCCNC(N)=O)C(=O)Nc2ccc(COC(=O)N(C)[C@H](C(=O)N[C@H](C(=O)N(C)[C@@H]([C@@H](C)CC)[C@@H](CC(=O)N3CCC[C@H]3[C@H](OC)[C@@H](C)C(=O)N[C@H](C)[C@@H](O)c3ccccc3)OC)C(C)C)C(C)C)cc2)C(C)C)C1=O)NC(C)=O)C(C)C)C(N)=O (stereo partly specified) (I: Ac-C[PEG4]NQ[Trp(3a,7a-dihydro)]AVGHL[Nle]-NH2 / II: EV[Cit][PABC][NMeV]V[Dil][Dolaproine]-X3; linker I:1-II:N via Hexanoyl(6-succinimido-3yl)) | – | – | – | 344 nM | 12.6 nM | 52.7 nM | 101 nM | 18.2 nM | 64.1 nM | 97.4 nM | 60.1 nM
CCCC[C@H](NC(=O)C[C@H](O)[C@H](CC(C)C)NC(=O)[C@H](Cc1c[nH]cn1)NC(=O)CCNC(=O)[C@@H](NC(=O)[C@H](C)NC(=O)[C@H](Cc1c[nH]c2ccccc12)NC(=O)[C@H](CCC(N)=O)NC(=O)[C@@H](Cc1ccccc1)NC(C)=O)C(C)C)C(=O)N[C@@H](CS)C(N)=O | > 1 µM | > 10 µM | > 10 µM | – | – | – | – | – | – | – | –
CC(=O)N[C@@H](CS)C(=O)N[C@H](C(=O)N[C@@H](CC(C)C)[C@@H](O)CC(=O)N[C@H](Cc1ccccc1)C(=O)N[C@H](CCC(N)=O)C(=O)NCC(=O)N[C@@H](CC(C)C)C(=O)N[C@@H](C)C(=O)N[C@@H](Cc1c[nH]c2ccccc12)C(=O)N[C@@H](Cc1c[nH]cn1)C(N)=O)C(C)C | > 10 µM | 4.75 µM | > 10 µM | – | – | – | – | – | – | – | –
CCCC[C@H](NC(=O)C[C@H](O)[C@H](CC(C)C)NC(=O)[C@H](Cc1c[nH]cn1)NC(=O)CNC(=O)[C@@H](NC(=O)[C@H](C)NC(=O)[C@H](Cc1c[nH]c2ccccc12)NC(=O)[C@H](CCC(N)=O)NC(=O)[C@@H](Cc1ccccc1)NC(C)=O)C(C)C)C(=O)N[C@@H](CS)C(N)=O | > 10 µM | > 10 µM | > 10 µM | – | – | – | – | – | – | – | –
CCCC[C@H](NC(=O)C[C@H](O)[C@H](CC(C)C)NC(=O)[C@H](Cc1c[nH]cn1)NC(=O)CCNC(=O)[C@@H](NC(=O)[C@H](C)NC(=O)[C@H](Cc1c[nH]c2ccccc12)NC(=O)[C@H](CCC(N)=O)NC(=O)[C@@H](Cc1ccccc1)NC(=O)[C@H](CSC1CC(=O)N(CCCCCC(=O)N[C@H](C(=O)N[C@@H](CCCNC(N)=O)C(=O)Nc2ccc(COC(=O)N(C)[C@H](C(=O)N[C@H](C(=O)N(C)[C@@H]([C@@H](C)CC)[C@@H](CC(=O)N3CCC[C@H]3[C@H](OC)[C@@H](C)C(=O)N[C@H](C)[C@@H](O)c3ccccc3)OC)C(C)C)C(C)C)cc2)C(C)C)C1=O)NC(C)=O)C(C)C)C(N)=O (stereo partly specified) | – | – | – | 1280 nM | 121 nM | 176 nM | – | 132 nM | 852 nM | – | 218 nM
CC(=O)N[C@@H](CS)C(=O)N[C@H](Cc1ccccc1)C(=O)N[C@@H](CCC(N)=O)C(=O)N[C@@H](Cc1c[nH]c2ccccc12)C(=O)N[C@@H](C)C(=O)N[C@H](C(=O)N(C)CC(=O)N[C@@H](Cc1c[nH]cn1)C(=O)N[C@@H](CC(C)C)[C@@H](O)CC(=O)N[C@@H](CC(C)C)C(N)=O)C(C)C | 3.6 µM | 0.0363 µM | > 10 µM | – | – | – | – | – | – | – | –
